{
  "source": "ChEMBL document CHEMBL1123757",
  "about": "“Selective thromboxane synthetase inhibitors and antihypertensive agents. New derivatives of 4-hydrazino-5H-pyridazino[4,5-b]indole, 4-hydrazinopyridazino[4,5-a]indole, and related compounds” (J Med Chem, 1987)",
  "key": {"Rattus norvegicus [1]": {"test_system": "Rattus norvegicus", "assay": "Percent fall in systolic blood pressure, directly measured on carotid (iv on the jugular vein) of spontaneously hypertensive rats at 1 mg/kg after 10 minutes", "assay_type": "functional, Artery", "summary_of_the_method": "(§1)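 Anesthetized (sodium pentobarbital, 70 mg/kg) male and female Okamoto SHR, 8 weeks old, 300–350 g. Given iv into the jugular vein in normal saline. Arterial pressure and cardiac rhythm are recorded directly from the carotid by polygraph at set times after dosing. Each is expressed as percent change from the pre-dose control value.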"}, "Rattus norvegicus [2]": {"test_system": "Rattus norvegicus", "assay": "Percent fall in systolic blood pressure, directly measured on carotid (iv on the jugular vein) of spontaneously hypertensive rats at 1 mg/kg after 15 minutes", "assay_type": "functional, Artery", "summary_of_the_method": "as §1"}, "Rattus norvegicus [3]": {"test_system": "Rattus norvegicus", "assay": "Percent fall in systolic blood pressure, directly measured on carotid (iv on the jugular vein) of spontaneously hypertensive rats at 1 mg/kg after 30 minutes", "assay_type": "functional, Artery", "summary_of_the_method": "as §1"}, "Rattus norvegicus [4]": {"test_system": "Rattus norvegicus", "assay": "Percent fall in systolic blood pressure, directly measured on carotid (iv on the jugular vein) of spontaneously hypertensive rats at 1 mg/kg after 5 minutes", "assay_type": "functional, Artery", "summary_of_the_method": "as §1"}, "Rattus norvegicus [5]": {"test_system": "Rattus norvegicus", "assay": "Percent fall in systolic blood pressure, directly measured on carotid (iv on the jugular vein) of spontaneously hypertensive rats at 1 mg/kg after 60 minutes", "assay_type": "functional, Artery", "summary_of_the_method": "as §1"}, "Rattus norvegicus [6]": {"test_system": "Rattus norvegicus", "assay": "Percent fall in systolic blood pressure, directly measured on carotid (iv on the jugular vein) of spontaneously hypertensive rats at 1 mg/kg after 75 minutes", "assay_type": "functional, Artery", "summary_of_the_method": "as §1"}, "Rattus norvegicus [7]": {"test_system": "Rattus norvegicus", "assay": "Percent fall in systolic blood pressure, directly measured on carotid (iv on the jugular vein) of spontaneously hypertensive rats at 1 mg/kg after 90 minutes", "assay_type": "functional, Artery", "summary_of_the_method": "as §1"}, "Rattus norvegicus [8]": {"test_system": "Rattus norvegicus", "assay": "Percent fall in systolic blood pressure, directly measured on carotid (iv on the jugular vein) of spontaneously hypertensive rats at 1 mg/kg after 45 minutes", "assay_type": "functional, Artery", "summary_of_the_method": "as §1"}, "[9]": {"target": "T1, Thromboxane-A synthase (Homo sapiens) (UniProt P24557)", "T1 sequence (whole entry)": "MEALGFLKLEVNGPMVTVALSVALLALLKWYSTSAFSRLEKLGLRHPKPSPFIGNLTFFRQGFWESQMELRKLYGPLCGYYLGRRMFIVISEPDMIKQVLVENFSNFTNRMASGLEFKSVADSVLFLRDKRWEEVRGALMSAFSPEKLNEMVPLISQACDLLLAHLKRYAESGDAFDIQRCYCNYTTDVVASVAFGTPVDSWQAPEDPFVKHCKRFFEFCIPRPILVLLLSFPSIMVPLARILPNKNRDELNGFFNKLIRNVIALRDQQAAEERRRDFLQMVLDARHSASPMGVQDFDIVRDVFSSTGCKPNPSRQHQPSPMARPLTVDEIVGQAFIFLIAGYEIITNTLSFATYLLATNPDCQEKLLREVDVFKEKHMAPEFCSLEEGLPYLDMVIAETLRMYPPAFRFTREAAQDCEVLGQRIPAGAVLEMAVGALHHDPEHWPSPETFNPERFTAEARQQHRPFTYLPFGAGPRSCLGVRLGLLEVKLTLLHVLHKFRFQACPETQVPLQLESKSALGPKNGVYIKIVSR", "assay": "Effect on thromboxane synthetase activity on in vitro platelet aggregation induced by AA at 10e -5 M expressed as percent […] in TXB2", "assay_type": "functional", "summary_of_the_method": "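Human citrated PRP adjusted to 200 000 […], compound at 10^-5 M final in saline/10% ethylene glycol, incubated at 37 °C. Aggregation induced with arachidonic acid 0.6 mM and read by Born absorbance aggregometry. PGE2 and TXB2 in the aggregated samples measured by radioimmunoassay. n = 5.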"}, "Cavia porcellus [10]": {"test_system": "Cavia porcellus", "assay": "Ex vivo inhibition of platelet aggregation induced by AA at 50 mg/kg; No significance", "assay_type": "functional, organism-based", "parameters": "dose 50 mg/kg", "summary_of_the_method": "(§2)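 Fasted male or female guinea pigs (250–300 g, five per group) dosed orally in normal saline or saline with 0.2% (carboxymethyl)cellulose/1.0% Tween 80; controls given vehicle. Under ether, cardiac blood collected into 3.8% citrate. PRP adjusted to […] and aggregation induced by ADP (second wave) or AA, read by absorbance aggregometry. PGE2 and TXB2 measured by RIA.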"}, "Rattus norvegicus [11]": {"test_system": "Rattus norvegicus", "assay": "Antihypertensive activity in spontaneously hypertensive rats (SHR) measured by percentage fall in cardiac rhythm (CR) at 1 mg/kg administered intraperitoneally at 5 h;No significance", "assay_type": "functional, organism-based", "parameters": "dose 1 mg/kg", "conditions": "Heart", "summary_of_the_method": "(§3)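 Unanesthetized Okamoto-strain SHR, male and female, 8 weeks old, 300–350 g, systolic pressure ≥190 mmHg, heart rate 400–650 beats/min; five animals per dose. Given ip at 2.5 mL/kg, dissolved or suspended in normal saline or saline with 0.2% (carboxymethyl)cellulose and 1.0% Tween 80. Tail AP and CR recorded by mechanical transduction at set times; reported as percentage fall from control.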"}, "Rattus norvegicus [12]": {"test_system": "Rattus norvegicus", "assay": "Antihypertensive activity in spontaneously hypertensive rats (SHR) measured by percentage fall in cardiac rhythm (CR) at 25 mg/kg administered perorally at 1 h;No significance", "assay_type": "functional, organism-based", "parameters": "dose 25 mg/kg", "conditions": "Heart", "summary_of_the_method": "(§4)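 Conscious SHR (Okamoto strain), 8 weeks old, male and female, 300–350 g, systolic BP ≥190 mmHg, CR 400–650 beats/min. Given ip or po at 2.5 mL/kg in normal saline or saline with 0.2% (carboxymethyl)cellulose and 1.0% Tween 80. Tail AP and CR recorded by mechanical transduction at 1, 3, 5 and 24 h, five animals per dose. Effect expressed as % fall versus control.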"}, "Rattus norvegicus [13]": {"test_system": "Rattus norvegicus", "assay": "Antihypertensive activity in spontaneously hypertensive rats (SHR) measured by percentage fall in cardiac rhythm (CR) at 25 mg/kg administered perorally at 24 h;No significance", "assay_type": "functional, organism-based", "parameters": "dose 25 mg/kg", "conditions": "Heart", "summary_of_the_method": "as §4"}, "Rattus norvegicus [14]": {"test_system": "Rattus norvegicus", "assay": "Percent increase in cardiac rhythm, directly measured on carotid (iv on the jugular vein) of spontaneously hypertensive rats at 1 mg/kg after 120 minutes;No significance", "assay_type": "functional, organism-based", "parameters": "dose 1 mg/kg", "conditions": "Heart", "summary_of_the_method": "as §1"}, "Rattus norvegicus [15]": {"test_system": "Rattus norvegicus", "assay": "Percent increase in cardiac rhythm, directly measured on carotid (iv on the jugular vein) of spontaneously hypertensive rats at 1 mg/kg after 180 minutes;No significance", "assay_type": "functional, organism-based", "parameters": "dose 1 mg/kg", "conditions": "Heart", "summary_of_the_method": "as §1"}, "Rattus norvegicus [16]": {"test_system": "Rattus norvegicus", "assay": "Percent increase in cardiac rhythm, directly measured on carotid (iv on the jugular vein) of spontaneously hypertensive rats at 1 mg/kg after 240 minutes;No significance", "assay_type": "functional, organism-based", "parameters": "dose 1 mg/kg", "conditions": "Heart", "summary_of_the_method": "as §1"}, "Rattus norvegicus [17]": {"test_system": "Rattus norvegicus", "assay": "Percent increase in cardiac rhythm, directly measured on carotid (iv on the jugular vein) of spontaneously hypertensive rats at 1 mg/kg after 5 minutes;No significance", "assay_type": "functional, organism-based", "parameters": "dose 1 mg/kg", "conditions": "Heart", "summary_of_the_method": "as §1"}, "Rattus norvegicus [18]": {"test_system": "Rattus norvegicus", "assay": "Percent increase in cardiac rhythm, directly measured on carotid (iv on the jugular vein) of spontaneously hypertensive rats at 1 mg/kg after 75 minutes;No significance", "assay_type": "functional, organism-based", "parameters": "dose 1 mg/kg", "conditions": "Heart", "summary_of_the_method": "as §1"}, "Rattus norvegicus [19]": {"test_system": "Rattus norvegicus", "assay": "Antihypertensive activity in spontaneously hypertensive rats (SHR) measured by percentage fall in cardiac rhythm (CR) at 25 mg/kg administered intraperitoneally at 24 h;No significance", "assay_type": "functional, organism-based", "parameters": "dose 25 mg/kg", "conditions": "Heart", "summary_of_the_method": "as §3"}, "Cavia porcellus [20]": {"test_system": "Cavia porcellus", "assay": "Ex vivo inhibition of platelet aggregation induced by ADP-II at 30 mg/kg; No significance", "assay_type": "functional, organism-based", "parameters": "dose 30 mg/kg", "summary_of_the_method": "as §2"}, "Cavia porcellus [21]": {"test_system": "Cavia porcellus", "assay": "Ex vivo inhibition of platelet aggregation induced by ADP-II at 50 mg/kg; No significance", "assay_type": "functional, organism-based", "parameters": "dose 50 mg/kg", "summary_of_the_method": "as §2"}, "Rattus norvegicus [22]": {"test_system": "Rattus norvegicus", "assay": "Antihypertensive activity in spontaneously hypertensive rats (SHR) measured by percentage fall in arterial pressure (AP) at 1 mg/kg administered intraperitoneally at 5 h;No significance significance", "assay_type": "functional, organism-based", "parameters": "dose 1 mg/kg", "conditions": "Artery", "summary_of_the_method": "as §3"}, "Rattus norvegicus [23]": {"test_system": "Rattus norvegicus", "assay": "Antihypertensive activity in spontaneously hypertensive rats (SHR) measured by percentage fall in cardiac rhythm (CR) at 1 mg/kg administered intraperitoneally at 24 h;No significance", "assay_type": "functional, organism-based", "parameters": "dose 1 mg/kg", "conditions": "Heart", "summary_of_the_method": "as §3"}, "Cavia porcellus [24]": {"test_system": "Cavia porcellus", "assay": "Ex vivo inhibition of platelet aggregation induced by AA at 30 mg/kg; No significance", "assay_type": "functional, organism-based", "parameters": "dose 30 mg/kg", "summary_of_the_method": "as §2"}, "Rattus norvegicus [25]": {"test_system": "Rattus norvegicus", "assay": "Antihypertensive activity in spontaneously hypertensive rats (SHR) measured by percentage fall in arterial pressure (AP) at 1 mg/kg administered intraperitoneally at 24 h;No significance", "assay_type": "functional, organism-based", "parameters": "dose 1 mg/kg", "conditions": "Artery", "summary_of_the_method": "as §3"}},
  "data": [
    {"smiles": "NNc1[nH]ncc2c3cc(O)ccc3nc1-2", "values": [
      {"measurement": "Decrease in blood pressure", "setting": "Rattus norvegicus [1]", "result": 44, "unit": "%"},
      {"measurement": "Decrease in blood pressure", "setting": "Rattus norvegicus [2]", "result": 60, "unit": "%"},
      {"measurement": "Decrease in blood pressure", "setting": "Rattus norvegicus [3]", "result": 56, "unit": "%"},
      {"measurement": "Decrease in blood pressure", "setting": "Rattus norvegicus [4]", "result": 33, "unit": "%"},
      {"measurement": "Decrease in blood pressure", "setting": "Rattus norvegicus [5]", "result": 67, "unit": "%"},
      {"measurement": "Decrease in blood pressure", "setting": "Rattus norvegicus [6]", "result": 56, "unit": "%"},
      {"measurement": "Decrease in blood pressure", "setting": "Rattus norvegicus [7]", "result": 56, "unit": "%"},
      {"measurement": "Decrease in blood pressure", "setting": "Rattus norvegicus [8]", "result": 56, "unit": "%"}
    ]},
    {"smiles": "COc1ccc2[nH]c3c(NN)nncc3c2c1", "values": [
      {"measurement": "inhibition", "setting": "[9]", "result": 40, "unit": "%"},
      {"measurement": "inhibition", "setting": "Cavia porcellus [10]", "result": "No significant values"},
      {"measurement": "Decrease in CR", "setting": "Rattus norvegicus [11]", "result": "No significant values"},
      {"measurement": "Decrease in CR", "setting": "Rattus norvegicus [12]", "result": "No significant values"},
      {"measurement": "Decrease in CR", "setting": "Rattus norvegicus [13]", "result": "No significant values"},
      {"measurement": "Increase", "setting": "Rattus norvegicus [14]", "result": "No significant values"},
      {"measurement": "Increase", "setting": "Rattus norvegicus [15]", "result": "No significant values"},
      {"measurement": "Increase", "setting": "Rattus norvegicus [16]", "result": "No significant values"},
      {"measurement": "Increase", "setting": "Rattus norvegicus [17]", "result": "No significant values"},
      {"measurement": "Increase", "setting": "Rattus norvegicus [18]", "result": "No significant values"},
      {"measurement": "Decrease in CR", "setting": "Rattus norvegicus [19]", "result": "No significant values"},
      {"measurement": "inhibition", "setting": "Cavia porcellus [20]", "result": "No significant values"},
      {"measurement": "inhibition", "setting": "Cavia porcellus [21]", "result": "No significant values"},
      {"measurement": "Decrease in AP", "setting": "Rattus norvegicus [22]", "result": "No significant values"},
      {"measurement": "Decrease in AP", "setting": "Rattus norvegicus [23]", "result": "No significant values"},
      {"measurement": "inhibition", "setting": "Cavia porcellus [24]", "result": "No significant values"},
      {"measurement": "Decrease in AP", "setting": "Rattus norvegicus [25]", "result": "No significant values"}
    ]}
  ]
}
